According to PMC3270411 (Chemistry & biology, 2012):
Values belong to the compound of their own block, whether it stands above or below them.

Tests used:
[1] = tested on: c-Jun phosphorylation (pSer73) in HeLa cells; test: LanthaScreen TR-FRET c-Jun phosphorylation assay in HeLa cells; format: cell-based; settings: read-out: p-c-Jun EC50 (nM) Hela; Hela cells, TNF-α stimulation, TR-FRET
Outline: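 HeLa cells stably expressing GFP-c-Jun(1–79), 10,000/well in Opti-MEM with 0.5% charcoal/dextran-treated FBS, 25 mM Hepes pH 7.3, no phenol red; overnight. Pretreated 90 min with compound, then 30 min with 5 ng/ml TNF-α. Lysed in buffer containing 2 nM terbium anti-c-Jun pSer73 antibody; 60 min equilibration at room temperature. TR-FRET: excitation 340 nm, ratio Em 520/Em 490.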

[2] = tested on: c-Jun phosphorylation (phospho Ser73) in A375 cells; format: cell-based; settings: read-out: p-c-Jun EC50 (nM) A375; A375 cells, anisomycin stimulation, microscopy
[3] = tested on: c-Jun phosphorylation in HeLa and A375 cells; test: cellular c-Jun phosphorylation, statements for both assay formats; format: cell-based; settings: tested in parallel in HeLa and A375 formats
JNK1/2/3 [4] = test: KinomeScan 400-kinase panel profiling; format: binding; settings: 10 μM
JNK1/2/3 [5] = test: Z'-lyte JNK kinase assays, statements for JNK1/2/3 together; format: biochemical
JNK1 = JNK1 (Homo sapiens, UniProt P45983); test: intact protein and peptide mass spectrometry of inhibitor-labeled JNK1; format: binding; settings: recombinant JNK1, 5-fold excess of compound; Cys 116
Sequence of JNK1 (P45983 26-321 limits assumed): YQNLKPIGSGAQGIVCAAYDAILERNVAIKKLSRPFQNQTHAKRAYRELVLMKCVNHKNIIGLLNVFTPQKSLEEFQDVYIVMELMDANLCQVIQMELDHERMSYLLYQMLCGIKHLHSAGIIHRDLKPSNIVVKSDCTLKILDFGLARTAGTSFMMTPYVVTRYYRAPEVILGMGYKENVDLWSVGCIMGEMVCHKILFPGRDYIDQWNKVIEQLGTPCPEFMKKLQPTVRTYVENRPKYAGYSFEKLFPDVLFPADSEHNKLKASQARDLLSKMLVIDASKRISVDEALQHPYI

MAPK8 (JNK1) = MAPK8 (JNK1) (Homo sapiens, UniProt P45983); test: Z'-lyte JNK1 kinase assay; format: biochemical; settings: relative to JNK-IN-2
Sequence of MAPK8 (JNK1) (P45983 whole entry): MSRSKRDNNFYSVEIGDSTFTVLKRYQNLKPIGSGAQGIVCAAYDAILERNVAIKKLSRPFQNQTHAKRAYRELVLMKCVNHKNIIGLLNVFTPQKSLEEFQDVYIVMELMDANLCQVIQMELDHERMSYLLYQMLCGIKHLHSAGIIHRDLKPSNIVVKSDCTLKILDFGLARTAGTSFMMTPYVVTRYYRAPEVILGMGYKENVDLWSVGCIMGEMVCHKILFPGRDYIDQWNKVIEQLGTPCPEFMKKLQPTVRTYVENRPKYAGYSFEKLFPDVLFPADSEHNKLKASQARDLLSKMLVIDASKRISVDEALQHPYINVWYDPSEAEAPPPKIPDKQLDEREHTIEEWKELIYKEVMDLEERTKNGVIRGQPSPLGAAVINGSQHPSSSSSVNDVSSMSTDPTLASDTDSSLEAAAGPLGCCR

JNK = test: pulse-chase ATP-biotin binding kinetics assay in A375 cells; format: cell-based; settings: 1μM compound, protection from ATP-biotin labeling
Outline: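 A375 cells treated with 1 μM test compound for 1–5 h, then washed three times in PBS. Lysed in NP-40/CHAPS buffer for 30 min at 4°C, cleared, and gel-filtered into HEPES kinase buffer (about 5–15 mg/ml protein). Lysate labelled with 5 μM ATP-biotin probe for 1 h, reduced with DTT, alkylated with iodoacetamide, and pulled down on streptavidin for 2 h. Read-out: SDS-PAGE and JNK immunoblot.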

JNK3 = JNK3 (Homo sapiens, UniProt P53779); test: in vitro covalent binding kinetics with purified JNK3; settings: 27 molar excess of compound
Sequence of JNK3 (P53779 whole entry): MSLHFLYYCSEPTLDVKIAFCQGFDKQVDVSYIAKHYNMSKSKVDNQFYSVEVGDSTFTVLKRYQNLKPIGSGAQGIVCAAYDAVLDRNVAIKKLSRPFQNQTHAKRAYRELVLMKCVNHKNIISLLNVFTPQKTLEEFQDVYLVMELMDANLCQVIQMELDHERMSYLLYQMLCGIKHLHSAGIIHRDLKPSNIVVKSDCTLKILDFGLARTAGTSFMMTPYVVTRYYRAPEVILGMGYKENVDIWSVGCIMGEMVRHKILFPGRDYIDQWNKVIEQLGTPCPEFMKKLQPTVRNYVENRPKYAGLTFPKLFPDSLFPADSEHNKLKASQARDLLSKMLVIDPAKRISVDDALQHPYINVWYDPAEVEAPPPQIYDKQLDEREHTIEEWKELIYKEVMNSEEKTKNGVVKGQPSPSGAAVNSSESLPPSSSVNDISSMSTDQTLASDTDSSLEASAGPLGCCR
Outline: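 Purified JNK3 incubated with 1 μM test compound for varying times, then ATP-biotin probe 5 μM for 10 min. Protein denatured with an equal volume of 8 M urea and gel-filtered. Biotinylated protein captured on streptavidin beads for 2 h, washed, boiled 10 min at 95°C, run on SDS-PAGE and immunoblotted for JNK.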

EC50 [1]: 2020 nM
EC50 [2]: 2400 nM
IC50s for inhibition of c-Jun phosphorylation in both assay formats [3]: micromolar range
SMILES: N#CC(c1ccnc(NCCc2cccnc2)n1)c1nc2ccccc2s1 (stereo not drawn) [AS601245, reference compound]

SMILES: Cc1ccc(NC(=O)c2ccc(NC(=O)/C=C/CN(C)C)cc2)cc1Nc1nccc(-c2cccnc2)n1 [JNK-IN-1]
binding to JNK1/2/3 in kinase selectivity profiling (JNK1/2/3 [4]): significant binding
IC50 for inhibition of JNK kinase activity (JNK1/2/3 [5]; Z'-lyte assay format): single digit micromolar

EC50 [1]: 704 nM
EC50 [2]: 2400 nM
covalent modification of JNK1 (mass spectrometry) (JNK1): covalent addition of one molecule
IC50 (JNK1/2/3 [5]; read-out: IC50 for inhibition of JNK kinase activity, Z'-lyte assay format): ~1 µM
SMILES: CN(C)C/C=C/C(=O)Nc1ccc(C(=O)Nc2cccc(Nc3nccc(-c4cccnc4)n3)c2)cc1 [JNK-IN-2]

fold increase in biochemical IC50 against JNK1 (MAPK8 (JNK1)): 3 fold
SMILES: CN(C)C/C=C/C(=O)NCc1ccc(C(=O)Nc2cccc(Nc3nccc(-c4cccnc4)n3)c2)cc1 [JNK-IN-4]

SMILES: C=CC(=O)Nc1cccc(C(=O)Nc2ccc(Nc3nccc(-c4cccnc4)n3)cc2)c1 [JNK-IN-5]
EC50 [1]: 118 nM
EC50 [2]: 32 nM
incubation time required to modify JNK to background levels (JNK): Three
time to completely label JNK3 (JNK3): 45 min
fold lower IC50 against JNK1, 2 and 3 (JNK1/2/3 [5]; compared with JNK-IN-2): 500 fold

EC50 [1]: 173 nM
EC50 [2]: 141 nM
SMILES: Cc1ccc(C(=O)Nc2ccc(Nc3nccc(-c4cccnc4)n3)cc2)cc1NC(=O)/C=C/CN(C)C [JNK-IN-10]

IC50s for inhibition of c-Jun phosphorylation in both assay formats [3]: micromolar range
SMILES: Oc1c2ccccc2c2c3c(cccc13)N=N2 [SP-600125]
